Compounds with a hit are over-represented: about 1.6% of the library has one in this group of screens.
UHRF1 binding – UHRF1 methylated DNA binding inhibitors, primary screen, counter-screen for MBD2 inhibitor project, biochemical, TR-FRET, human UHRF1, single concentration | E3 ubiquitin-protein ligase UHRF1 (Homo sapiens), Q96T88 | UHRF1 binding to methylated oligo | inhibition, % at 4.4 µM | 0.75% of 370,000 active | AID 687016, 2013; in the data active means inhibition above about 21%;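 further: UHRF1 SRA domain binding a hemimethylated CpG hairpin DNA probe; 0% = median of test compound wells and 100% = reference inhibitor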
LEDGF integ inh – blockers of LEDGF/p75-dependent integrase strand transfer – biochemical, TR-FRET, high throughput, primary screen. HIV-1 integrase (with human LEDGF/p75). TR-FRET IN-LEDGF/p75 DNA integration, Eu/Cy5. inhibition, % at 3.7 µM. 0.64% of 370,000 active;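 active means inhibition above the screen-wide mean plus 3 SD, cut at about 13% in these data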;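 further: signal is the Cy5 over europium emission ratio at 671 and 618 nm; 0% = plate median of compound wells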
TDP2 absorb – human TDP2 enzyme inhibitors, primary screen, biochemical, epi absorbance, recombinant enzyme | Tyrosyl-DNA phosphodiesterase 2 (Homo sapiens), O95551 | T5PNP hydrolysis, p-nitrophenol absorbance 415 nm | inhibition, % at 12.8 µM | 0.34% of 370,000 active | AID 720702, 2013;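 active means inhibition above the mean of all tested compounds plus 3 SD, set per campaign, cut at about 25% in these data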;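 further: 0% = DMSO with enzyme and 100% = buffer with substrate but no TDP2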
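System – recombinant human TDP2 · Amount – 120 nM TDP2 per well · Buffer or medium – Mg2+-containing Tris-HCl buffer, pH 7.5 · Reagent – T5PNP substrate, 5 mM · Dosing – 12.8 µM single point, 1% DMSO · Incubation – 2 h at 37 °C · Measured by – epi absorbance · Read-out basis – percent inhibition · Benchmarks – high control without enzyme, low control DMSO plus TDP2 · Repeats – singlicate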
MBD2 DNA inh – inhibitors of MBD2 binding to methylated DNA, primary screen, biochemical, TR-FRET, DNA-binding domain, human; Methyl-CpG-binding domain protein 2 (Homo sapiens), Q9UBB5; MBD2 binding to methylated oligonucleotide; inhibition, % at 4.4 µM; 0.31% of 370,000 active; in the data active means inhibition above about 13%
Target sequence (Q9UBB5 whole entry, looked up, the tested form may be a part): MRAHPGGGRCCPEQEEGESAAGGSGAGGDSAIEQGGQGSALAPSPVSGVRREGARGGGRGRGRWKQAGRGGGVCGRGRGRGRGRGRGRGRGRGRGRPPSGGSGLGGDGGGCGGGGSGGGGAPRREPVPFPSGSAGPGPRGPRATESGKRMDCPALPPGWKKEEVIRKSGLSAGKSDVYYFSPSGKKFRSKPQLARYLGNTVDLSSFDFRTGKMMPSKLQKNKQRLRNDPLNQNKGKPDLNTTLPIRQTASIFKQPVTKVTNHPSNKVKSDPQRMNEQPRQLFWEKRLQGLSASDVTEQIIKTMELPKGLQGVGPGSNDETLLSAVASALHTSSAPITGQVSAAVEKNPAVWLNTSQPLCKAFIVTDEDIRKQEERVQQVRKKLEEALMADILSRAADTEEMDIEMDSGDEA
Starred values were filed as active, the others as inactive.

SMILES	UHRF1 binding	LEDGF integ inh	TDP2 absorb	MBD2 DNA inh
Cc1ccc(N=Cc2cc3c(cc2[N+](=O)[O-])OCO3)cc1[N+](=O)[O-]	9	15*	4	4
CCC(=O)N(C1=C(NC(C)C)C(=O)c2ccccc2C1=O)C(C)C	8	-2	3	-5
CC1CCN(S(=O)(=O)c2ccc3c(c2)N(CC(=O)NCc2cccnc2)C(=O)CS3)CC1	22*	1	6	8
Nc1ccc2c(O)cc(S(=O)(=O)O)cc2c1	21*	40*	22	4
CCCCNC(=O)C[C@H]1C[C@@]2(C(=O)OC)C(=C[C@H](C3CCCC3)O[C@@H]2C)N(CCC2=CCCCC2)C1=O	1	-3	2	1
CN1c2ccsc2/C(=N/Nc2ccccc2)CS1(=O)=O	24*	-1	3	7
Cc1ccc(N/C=C(\[N+](=O)[O-])S(=O)(=O)c2ccccc2)cc1	2	0	0	3
CC(C)(N[C@@H](Cc1c[nH]c2ccccc12)C(=O)NCC(c1ccccc1)c1ccccc1)C(=O)NC1CCCCC1	0	0	-4	1
C[C@@H]1COc2cc(Br)ccc2S(=O)(=O)N1Cc1cn(Cc2ccc(Br)cc2)nn1	-1	-1	0	2
CCOc1ccc(-n2c(COc3ccc(C)cc3)nnc2SCC(=O)c2ccc3ccccc3c2)cc1	9	3	-7	-3
C=CCN=C1NC(c2ccc(Cl)cc2)C(C(=O)OC)=C(C)N1Cc1ccccc1C(F)(F)F (stereo not drawn)	-3	6	-4	1
CN1C(=O)[C@@]2(O[C@H]3C=CC=CN3C3=C2C(=O)CCC3)c2cccc(Br)c21	0	1	4	5
COC(=O)[C@]12C[C@H](CC(=O)NCC34CC5CC(CC(C5)C3)C4)C(=O)N(Cc3ccccc3)C1=C[C@H](C(C)(C)C)O[C@@H]2C	-2	2	-2	-2
Cc1cccc(N/C=C(\[N+](=O)[O-])S(=O)(=O)c2ccccc2)c1C	50*	0	5	-3
COc1cc(OC)cc(-c2sc3ccc(OC)cc3c2C#CCCO)c1	13	-1	-1	7
CCCCCCC/C=C(\C)[C@@H](O)[C@@H](C)C(=O)N1CCC[C@@H]1C(=O)O[C@H](C(=O)O[C@@H](C)C(=O)O)[C@@H](C)CC	10	3	-8	4
CCOC(=O)C1CCCN(C(=O)Nc2c(-c3ccccc3)noc2C)C1 (stereo not drawn)	32*	-1	10	4
COc1ccc(S(=O)(=O)NCc2cccs2)cc1	48*	0	0	6
CCOc1cc2c(C#N)c(N3CCCC3)nc(N)c2c(N)n1	-5	1	-2	-3
C=CC(=O)NC1CCCCN(CCC)C1=O (stereo not drawn)	-2	1	0	-2
COc1cc(-c2c(C(=O)c3ccccc3)[nH]c(N)c2C(N)=O)ccc1F	95*	2	-14	1
CC(Oc1ccc(Cl)cc1)C(=O)Nc1ccccc1N1CCOCC1 (stereo not drawn)	-2	0	-2	4
COC(=O)c1ccc2nc(-c3ccco3)c(Cc3ccccc3C(F)(F)F)n2c1	19	2	-2	2
CCNC(=S)Nc1ccc(C)c(Cl)c1	25*	0	1	1
CCOC(=O)CC[C@H]1CC[C@]2(CCCN(C(=O)C(C)(C)C)C2)O1	1	2	-2	3
COc1ccc(CSc2nnc(SCC(=O)Nc3ccc(S(N)(=O)=O)cc3)s2)cc1	4	-3	-2	2
COc1cc(/C=N/NC(=O)c2cc(O)cc(O)c2)ccc1OC(=O)c1ccccc1	28*	9	11	10
O=c1[nH]c(SCc2nc3ccccc3c(=O)n2-c2ccccc2)nc2ccccc12	35*	3	4	-7
COC(=O)CSc1nnc(-c2ccoc2C)n1-c1ccc(C)cc1	22*	2	-11	13
Cc1ccc(S(=O)(=O)N2CCCCC2)cc1NC(=O)c1cc(F)c(F)c(F)c1F	22*	2	5	10

Assay outcomes as filed in PubChem.
